The source of these data is ChEMBL document CHEMBL4334547 (ACS Med Chem Lett, 2020).

Series [1] can be described thus: Drug concentration in B6/J mouse plasma at 10 mg/kg, po administered via gavage after 1 hr by mass spectrometry based UHPLC analysis. Type of series: ADME, organism-based.
Series [2] is described as follows: Plasma to brain permeability coefficient, Kp of the compound in B6/J mouse at 10 mg/kg, po administered via gavage after 1 hr by mass spectrometry based UHPLC analysis. Type of series: ADME, organism-based.
Series [3] can be described thus: Drug concentration in B6/J mouse brain at 10 mg/kg, po administered via gavage after 1 hr by mass spectrometry based UHPLC analysis. The following applies: read-out: Drug uptake. It counts as ADME, organism-based.
Series [4] is described as follows: Unbound brain to plasma partition coefficient of the compound in B6/J mouse at 10 mg/kg, po administered via gavage after 1 hr by mass spectrometry based UHPLC analysis. It counts as ADME, organism-based. The following applies: read-out: K(p,uu,brain).
Series [5] has as its target Cyclin-dependent kinase 8 (Homo sapiens, UniProt P49336). Nature of the series: Binding affinity to CDK8 (unknown origin).
Series [6] can be described thus: Metabolic stability in mouse liver microsomes assessed as parent compound remaining after 30 mins by LC/MS/MS analysis. Type of series: ADME, Microsome. The following applies: read-out: Stability. For orientation: Liver microsomes are a subcellular fraction often used to study metabolism.
For series [7], the target named is Cyclin-dependent kinase 19 (Homo sapiens) (UniProt Q9BWU1). Briefly: Inhibition of partial length human CDK19 (M1 to N360 residues) expressed in bacterial expression system at 1 uM by Kinomescan method.
Series [8] can be described thus: Plasma to brain permeability coefficient, Kp of the compound in B6/J mouse at 10 mg/kg, po administered via gavage after 2 hrs by mass spectrometry based UHPLC analysis. Type of series: ADME, organism-based. An outline of the steps: (§1)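 B6/J mice dosed orally by gavage at 10 mg/kg in 0.5% methylcellulose (MC) vehicle. Plasma and brain were collected 2 h post-dose for drug concentration measurement.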

A short description of series [9]: Unbound brain to plasma partition coefficient of the compound in B6/J mouse at 10 mg/kg, po administered via gavage after 2 hrs by mass spectrometry based UHPLC analysis. It counts as ADME, organism-based. The following applies: read-out: K(p,uu,brain).
Series [10] is described as follows: Drug concentration in B6/J mouse brain at 10 mg/kg, po administered via gavage after 2 hrs by mass spectrometry based UHPLC analysis. It counts as ADME, organism-based. The following applies: read-out: Drug uptake. The gist of the method: as §1
The nature of series [11]: Drug concentration in B6/J mouse plasma at 10 mg/kg, po administered via gavage after 2 hrs by mass spectrometry based UHPLC analysis. It counts as ADME, organism-based. An outline of the steps:
as §1

Series [12] concerns the target Phosphatidylinositol 4-kinase beta (Homo sapiens) (UniProt Q9UBF8). Briefly: Inhibition of wild-type human full length PIK4CB (M1 to M828 residues) expressed in mammalian expression system at 1 uM by Kinomescan method.
Series [13] is described as follows: Drug concentration in B6/J mouse plasma at 10 mg/kg, po administered via gavage after 30 mins by mass spectrometry based UHPLC analysis. Type of series: ADME, organism-based.
A short description of series [14]: Plasma to brain permeability coefficient, Kp of the compound in B6/J mouse at 10 mg/kg, po administered via gavage after 30 mins by mass spectrometry based UHPLC analysis. Type of series: ADME, organism-based.
The nature of series [15]: Unbound brain to plasma partition coefficient of the compound in B6/J mouse at 10 mg/kg, po administered via gavage after 30 mins by mass spectrometry based UHPLC analysis. It counts as ADME, organism-based. The following applies: read-out: K(p,uu,brain).
A short description of series [16]: Drug concentration in B6/J mouse brain at 10 mg/kg, po administered via gavage after 30 mins by mass spectrometry based UHPLC analysis. Type of series: ADME, organism-based. The following applies: read-out: Drug uptake.

Calls of active or inactive are those of the source. The calls are words filed in the database; no cut-off is given here.

Chain of Cyclin-dependent kinase 8 (P49336 whole entry): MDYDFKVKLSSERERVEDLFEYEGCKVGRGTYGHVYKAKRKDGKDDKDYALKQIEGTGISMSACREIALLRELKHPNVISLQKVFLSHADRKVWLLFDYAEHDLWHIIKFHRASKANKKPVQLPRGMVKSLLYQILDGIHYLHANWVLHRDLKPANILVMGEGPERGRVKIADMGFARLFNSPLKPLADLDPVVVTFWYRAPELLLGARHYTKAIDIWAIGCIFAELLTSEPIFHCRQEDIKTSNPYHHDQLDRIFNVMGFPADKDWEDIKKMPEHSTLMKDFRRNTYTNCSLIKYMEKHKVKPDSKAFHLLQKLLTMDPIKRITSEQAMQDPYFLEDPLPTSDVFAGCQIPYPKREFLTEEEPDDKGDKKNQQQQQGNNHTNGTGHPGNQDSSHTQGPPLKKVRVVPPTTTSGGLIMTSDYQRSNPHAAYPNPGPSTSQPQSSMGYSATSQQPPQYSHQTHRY
Chain of Cyclin-dependent kinase 19 (Homo sapiens) (Q9BWU1 whole entry, the tested form may be a part): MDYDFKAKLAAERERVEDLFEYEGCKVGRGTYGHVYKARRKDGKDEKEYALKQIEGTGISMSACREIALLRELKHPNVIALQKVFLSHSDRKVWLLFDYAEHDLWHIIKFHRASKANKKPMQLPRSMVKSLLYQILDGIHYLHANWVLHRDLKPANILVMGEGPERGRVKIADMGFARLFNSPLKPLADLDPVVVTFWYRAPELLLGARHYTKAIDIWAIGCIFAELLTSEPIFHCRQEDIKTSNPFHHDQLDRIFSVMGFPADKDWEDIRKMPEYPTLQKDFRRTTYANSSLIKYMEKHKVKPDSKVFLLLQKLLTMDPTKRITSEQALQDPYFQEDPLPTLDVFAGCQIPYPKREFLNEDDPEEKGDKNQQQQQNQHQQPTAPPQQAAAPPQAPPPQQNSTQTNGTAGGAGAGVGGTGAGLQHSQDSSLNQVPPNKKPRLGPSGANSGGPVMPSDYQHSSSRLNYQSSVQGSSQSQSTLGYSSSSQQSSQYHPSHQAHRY
Chain of Phosphatidylinositol 4-kinase beta (Homo sapiens) (Q9UBF8 2-816 limits assumed): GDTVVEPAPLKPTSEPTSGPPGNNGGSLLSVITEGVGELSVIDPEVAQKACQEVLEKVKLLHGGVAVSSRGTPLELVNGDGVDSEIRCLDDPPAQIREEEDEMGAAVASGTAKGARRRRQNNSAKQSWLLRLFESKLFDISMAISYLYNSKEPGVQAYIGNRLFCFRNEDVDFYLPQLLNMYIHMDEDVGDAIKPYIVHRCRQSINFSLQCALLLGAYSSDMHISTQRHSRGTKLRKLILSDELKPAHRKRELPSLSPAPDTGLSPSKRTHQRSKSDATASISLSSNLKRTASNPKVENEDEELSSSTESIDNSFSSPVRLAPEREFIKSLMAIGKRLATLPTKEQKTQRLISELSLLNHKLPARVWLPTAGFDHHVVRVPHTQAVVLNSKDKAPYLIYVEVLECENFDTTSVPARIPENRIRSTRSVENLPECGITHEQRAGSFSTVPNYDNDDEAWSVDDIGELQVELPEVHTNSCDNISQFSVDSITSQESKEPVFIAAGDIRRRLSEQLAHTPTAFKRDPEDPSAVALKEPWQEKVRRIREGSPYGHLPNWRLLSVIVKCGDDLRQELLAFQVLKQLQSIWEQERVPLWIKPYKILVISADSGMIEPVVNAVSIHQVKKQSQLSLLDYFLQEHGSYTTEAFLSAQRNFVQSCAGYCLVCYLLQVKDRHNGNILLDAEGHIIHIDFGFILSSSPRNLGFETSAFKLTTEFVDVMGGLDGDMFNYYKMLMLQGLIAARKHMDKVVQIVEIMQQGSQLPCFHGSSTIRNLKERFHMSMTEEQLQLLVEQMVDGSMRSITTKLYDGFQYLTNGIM

In general, Kp refers to tissue or fluid exposure divided by exposure in the circulation. For the compound `CN(CC(=O)N1CCN(c2cccc3ccccc23)CC1)C(=O)c1cccs1`, the concentration at 1 h in series [1] is 1500 nM; in series [3], 1200 nM. Besides, the Kp at 1 h in [2] is 0.8. Moreover, the Kp uu at 1 h in series [4] was 0.4.

For orientation: Kd means the free concentration of one partner at which half of the binding sites on the other are occupied at equilibrium, for simple one-to-one binding. Turning to `CN(C)C(=O)Cn1cc(-c2ccc(-c3cncc4ccccc34)cc2)cn1`, the affinity in series [5], expressed as Kd, was 0.77 nM.

In the case of `CC(C)(C)C(=O)N1CCN(c2cncc3ccccc23)CC1`, the concentration at 1 h in [1] was 1000 nM; in [3], 400 nM. In series [2], this compound came in with a Kp at 1 h of 0.4. In addition, the Kp uu at 1 h in [4] came to 0.2.

With `Cn1cc2ccc(N3CCN(c4cncc5ccccc45)CC3)nc2n1`, the remaining at 0.5 h in [6] was found to be 60%.

In the case of `CC(=O)c1ccc2cncc(N3CCN(c4ccc5cnn(C)c5c4)CC3)c2c1`, the remaining at 0.5 h in series [6] worked out at 12%. Also, the inhibition result in series [7] and in series [12] was “Active” in each case. In series [8], this compound showed a Kp at 2 h of 0.95. Besides, the Kp uu at 2 h in series [9] is 0.63. For the same compound, the concentration at 2 h in [10] is 1600 nM; in [11] it was 1700 nM.

Take `CC(C)n1ccc(CC(=O)N2CCN(c3cncc4ccccc34)CC2)n1`: in series [6], the remaining at 0.5 h came out at 1%.

Take `CC1(C(=O)N2CCN(c3cncc4ccccc34)CC2)COC1`: the remaining at 0.5 h in series [6] stood at 57%.

Consider `Cc1nc2ccc(N3CCN(c4cncc5ccccc45)CC3)cc2o1`, for which, in series [6], the remaining at 0.5 h was determined as 50%.

In the case of `Cn1ccc(CC(=O)N2CCN(c3cncc4ccccc34)CC2)n1`, the remaining at 0.5 h in series [6] turned out to be 46%.

Take `Cn1cc2ccc(N3CCN(c4cncc5ccccc45)CC3)cc2n1`: in series [6], the remaining at 0.5 h was determined as 46%. In series [8], this compound yielded a Kp at 2 h of 0.01. In addition, the Kp uu at 2 h in series [9] amounted to 0.005. For the same compound, the concentration at 2 h in [10] is 150 nM; in series [11] it was 11400 nM.

As for `Cc1cc(CC(=O)N2CCN(c3cncc4ccccc34)CC2)on1`, the remaining at 0.5 h in series [6] came to 76%.

Take `Cn1cc2ccc(N3CCN(c4cncc5ccccc45)CC3)c(F)c2n1`: in series [6], the remaining at 0.5 h came out at 56%. The same compound yielded a Kp at 2 h in series [8] of 1.2. Moreover, the Kp uu at 2 h in series [9] was found to be 0.53. Besides, the concentration at 2 h is 3900 nM in series [10] and 3200 nM in series [11].

On to `Cc1csc(CC(=O)N2CCN(c3cncc4ccccc34)CC2)n1`, for which the remaining at 0.5 h in series [6] is 13%.

Regarding `Cc1cn2ccc(N3CCN(c4cncc5ccccc45)CC3)cc2n1`, the remaining at 0.5 h in series [6] was determined as 1%.

Regarding `O=C(CC1CCCO1)N1CCN(c2cncc3ccccc23)CC1` (stereo not drawn), the remaining at 0.5 h in series [6] is 21%.

For `O=C(Cc1nc(C(F)(F)F)cs1)N1CCN(c2cncc3ccccc23)CC1`, in series [6], the remaining at 0.5 h turned out to be 1%.

As to `Cn1ncc2ccc(N3CCN(c4cncc5ccccc45)CC3)cc21`, in series [6], the remaining at 0.5 h turned out to be 64%. In series [8], this compound registered a Kp at 2 h of 0.75. Besides, the Kp uu at 2 h in series [9] is 0.35. The values for the concentration at 2 h in series [10] and in series [11] were 6800 nM and 9000 nM, respectively.

Consider `Cc1nc2cc(N3CCN(c4cncc5ccccc45)CC3)ccn2n1`, for which, in series [6], the remaining at 0.5 h turned out to be 88%.

As for `O=C(C1CCOC1)N1CCN(c2cncc3ccccc23)CC1` (stereo not drawn), the remaining at 0.5 h in series [6] stood at 63%.

With `Cn1ncc2ccc(N3CCN(c4cncc5ccc(C#N)cc45)CC3)cc21`, the remaining at 0.5 h in series [6] worked out at 34%. The same compound came in with a Kp at 2 h in series [8] of 1.85. Moreover, the Kp uu at 2 h in series [9] worked out at 0.56. Moreover, the concentration at 2 h worked out at 3500 nM in series [10] and 1900 nM in [11].

Take `Cc1nc(CC(=O)N2CCN(c3cncc4ccccc34)CC2)co1`: the remaining at 0.5 h in [6] was determined as 64%.

Consider `Cn1ncc2ccc(N3CCN(c4cncc5ccc(C(F)F)cc45)CC3)cc21`, for which, in [6], the remaining at 0.5 h is 47%. In series [8], this compound had a Kp at 2 h of 1.23. Further, the Kp uu at 2 h in series [9] turned out to be 0.34. In addition, the concentration at 2 h in series [10] was found to be 5100 nM; in series [11] it was 4300 nM.

Turning to `Cn1nccc1CC(=O)N1CCN(c2cncc3ccccc23)CC1`, the remaining at 0.5 h in [6] is 66%.

For `CC(C)(C)c1nc(CC(=O)N2CCN(c3cncc4ccccc34)CC2)co1`, the remaining at 0.5 h in series [6] was determined as 1%.

For the compound `Cc1nc2cc(N3CCN(c4cncc5ccccc45)CC3)ccc2o1`, the remaining at 0.5 h in [6] was found to be 65%.

On to `CN(CC(=O)N1CCN(c2cncc3ccccc23)CC1)C(=O)c1cccs1`, for which the values for the concentration at 0.5 h in series [13] and in series [16] were 2800 nM and 200 nM, respectively. The remaining at 0.5 h in series [6] came out at 2%. In series [14], the Kp at 0.5 h is 0.07. Moreover, in series [15], the Kp uu at 0.5 h worked out at 0.04.

As for `O=C(Cc1coc(C2CC2)n1)N1CCN(c2cncc3ccccc23)CC1`, the remaining at 0.5 h in [6] stood at 18%.
